# Experimental data: ChEMBL document CHEMBL1131121, “Inactivation of S-adenosyl-L-homocysteine hydrolase and antiviral activity with 5',5',6',6'-tetradehydro-6'-deoxy-6'-halohomoadenosine analogues (4'-haloacetylene analogues derived from adenosine)” (J Med Chem, 1998)
# Tests used:
# [1] = test system: HeLa; assay: concentration required to inhibit VSV-induced cytopathicity by 50% in HeLa cells; format: functional, cell-based; conditions: Homo sapiens
# Method in brief: (§1)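 Assay measured inhibition of virus-induced cytopathicity in confluent E6SM, HeLa or Vero monolayers. Cells were inoculated with 100 CCID50 of virus for 1 h adsorption, then unbound virus was removed. Cultures were incubated with serial compound concentrations (400, 200, 100 … µg/mL). Cytopathicity was scored once virus control cultures reached complete CPE, and the 50% effective concentration was derived.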
# [2] = test system: Vero; assay: concentration required to inhibit parainfluenza-3 virus-induced cytopathicity by 50% in Vero cells; format: functional, cell-based; conditions: Chlorocebus sabaeus; method in brief: as §1
# [3] = test system: HeLa; assay: Minimum inhibitory concentration (MIC) required to elicit a microscopically visible alteration of cell morphology in HeLa cells; format: functional; conditions: Homo sapiens
# [4] = test system: HeLa; assay: concentration required to inhibit Coxsackie virus B4-induced cytopathicity by 50% in HeLa cells; format: functional, cell-based; conditions: Homo sapiens; method in brief: as §1
# [5] = test system: Vero; assay: Minimum inhibitory concentration (MIC) required to elicit a microscopically visible alteration of cell morphology in Vero cells; format: functional; conditions: Chlorocebus sabaeus
# [6] = test system: Vero; assay: concentration required to inhibit Sindbis virus -induced cytopathicity by 50% in Vero cells; format: functional, cell-based; conditions: Chlorocebus sabaeus; method in brief: as §1
# [7] = test system: Vero; assay: concentration required to inhibit Coxsackie virus B4-induced cytopathicity by 50% in Vero cells; format: functional, cell-based; conditions: Chlorocebus sabaeus; method in brief: as §1
# [8] = test system: Vero; assay: concentration required to inhibit Punta Toro virus-induced cytopathicity by 50% in Vero cells; format: functional, cell-based; conditions: Chlorocebus sabaeus; method in brief: as §1
# [9] = test system: Vero; assay: concentration required to inhibit reovirus-1 induced cytopathicity by 50% in Vero cells; format: functional, cell-based; conditions: Chlorocebus sabaeus; method in brief: as §1
# [10] = test system: E6SM; assay: Minimum inhibitory concentration (MIC) required to elicit a microscopically visible alteration of cell morphology in E6SM cells; format: functional; conditions: Homo sapiens
# [11] = test system: E6SM; assay: concentration required to inhibit vaccinia virus-induced cytopathicity by 50% in E6SM cells; format: functional, cell-based; conditions: Homo sapiens; method in brief: as §1
# [12] = test system: Vero; assay: concentration required to inhibit reovirus-1-induced cytopathicity by 50% in Vero cells; format: functional, cell-based; conditions: Chlorocebus sabaeus; method in brief: as §1
# [13] = test system: E6SM; assay: concentration required to inhibit VSV-induced cytopathicity by 50% in E6SM cells; format: functional, cell-based; conditions: Homo sapiens; method in brief: as §1
# [14] = test system: E6SM; assay: concentration required to inhibit HSV-1(KOS)-induced cytopathicity by 50% in E6SM cells; format: functional, cell-based; conditions: Homo sapiens; method in brief: as §1
# [15] = test system: E6SM; assay: concentration required to inhibit HSV-1/TK (B2006) or VMW1837-induced cytopathicity by 50% in E6SM cells; format: functional, cell-based; conditions: Homo sapiens; method in brief: as §1
# [16] = test system: E6SM; assay: concentration required to inhibit HSV-2(G)-induced cytopathicity by 50% in E6SM cells; format: functional, cell-based; conditions: Homo sapiens; method in brief: as §1
# [17] = biological target: T1, Adenosylhomocysteinase (Homo sapiens, UniProt P23526); assay: NADH content of the enzyme (percentage of total coenzyme) from the compound; format: functional
# Method in brief: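 AdoHcy hydrolase (10 µM) in buffer A was incubated with 100 µM compound at 37 °C for 20 min. Conversion of enzyme-bound NAD⁺ to NADH was followed by UV absorbance at 340 nm and quantified against a standard curve. Values are given as % of total coenzyme.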
# Target sequence in this assay (P23526 2-432 limits assumed): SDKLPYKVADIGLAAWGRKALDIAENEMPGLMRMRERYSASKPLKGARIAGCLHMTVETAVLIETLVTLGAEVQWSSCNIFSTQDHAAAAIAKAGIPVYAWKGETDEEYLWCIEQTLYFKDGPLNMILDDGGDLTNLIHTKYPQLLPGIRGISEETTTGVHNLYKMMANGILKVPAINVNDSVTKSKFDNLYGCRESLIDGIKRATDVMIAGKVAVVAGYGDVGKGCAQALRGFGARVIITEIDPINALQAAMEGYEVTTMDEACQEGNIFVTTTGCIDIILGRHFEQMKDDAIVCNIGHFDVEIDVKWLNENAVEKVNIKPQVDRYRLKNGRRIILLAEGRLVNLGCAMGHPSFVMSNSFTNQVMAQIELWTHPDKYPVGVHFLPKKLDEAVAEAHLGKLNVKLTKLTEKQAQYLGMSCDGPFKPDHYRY
# [18] = biological target: T1, Adenosylhomocysteinase; assay: Effect on the S-adenosyl-homocysteine hydrolase activity; format: functional
# Method in brief: (§2)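 Recombinant human placental AdoHcy hydrolase was exposed to 100 µM inhibitor in buffer A (50 mM potassium phosphate, pH 7.2, 1 mM EDTA) at 37 °C for 20 min. Residual activity was measured in the synthetic direction with 1 mM Ado plus 5 mM Hcy for 5 min at 37 °C. The reaction was stopped with HClO4 and AdoHcy quantified by C18 reverse-phase HPLC.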
# Target sequence in this assay (P23526 2-432 limits assumed): as above
# [19] = biological target: T1, Adenosylhomocysteinase; assay: Inhibition of S-adenosyl-homocysteine hydrolase at 0.1 uM concentration was determined from enzyme activity remaining; values are per cent of control
# Target sequence in this assay (P23526 2-432 limits assumed): as above
# [20] = test system: HeLa; assay: concentration required to inhibit RSV-induced cytopathicity by 50% in HeLa cells; format: functional, cell-based; conditions: Homo sapiens; method in brief: as §1
# [21] = biological target: T1, Adenosylhomocysteinase; assay: Inhibition of S-adenosyl-homocysteine hydrolase at 10 uM concentration was determined from enzyme activity remaining; values are per cent of control
# Target sequence in this assay (P23526 2-432 limits assumed): as above
# [22] = biological target: T1, Adenosylhomocysteinase; assay: (§3) Kinetic constant calculated from the pseudo-first-order rate constant(k app) for S-adenosyl-homocysteine hydrolase inactivation
# Method in brief: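 Recombinant human placental AdoHcy hydrolase (25 nM) preincubated with 0–100 µM inhibitor in buffer A (50 mM potassium phosphate, pH 7.2, 1 mM EDTA) at 37 °C for 0–5 min. Residual activity then measured in the synthetic direction (Ado 1 mM, Hcy 5 mM, 37 °C, 5 min; AdoHcy by reverse-phase HPLC). k_app taken from log remaining activity vs time; k2 and Ki from Kitz–Wilson analysis.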
# Target sequence in this assay (P23526 whole entry): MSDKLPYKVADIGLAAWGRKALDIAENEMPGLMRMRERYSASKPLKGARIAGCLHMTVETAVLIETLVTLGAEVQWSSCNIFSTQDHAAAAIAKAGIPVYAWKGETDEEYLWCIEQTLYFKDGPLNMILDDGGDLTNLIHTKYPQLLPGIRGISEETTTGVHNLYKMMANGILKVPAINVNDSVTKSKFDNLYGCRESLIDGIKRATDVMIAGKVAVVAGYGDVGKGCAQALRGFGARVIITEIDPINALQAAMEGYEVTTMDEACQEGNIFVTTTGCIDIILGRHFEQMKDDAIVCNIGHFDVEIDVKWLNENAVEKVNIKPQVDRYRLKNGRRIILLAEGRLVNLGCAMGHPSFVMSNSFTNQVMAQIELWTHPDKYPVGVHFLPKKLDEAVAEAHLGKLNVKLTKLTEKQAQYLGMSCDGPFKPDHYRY
# [23] = biological target: T1, Adenosylhomocysteinase; assay: Enzyme-mediated release of halide ions from the compound; format: functional
# Method in brief: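 Enzyme (10 µM) was incubated with 100 µM compound in buffer A at 37 °C for 20 min and the filtrate collected through a 3000 Mr cutoff device. Cl⁻ and Br⁻ were measured by anion-exchange HPLC with conductivity detection (1.5 mM p-hydroxybenzoic acid/2% methanol, pH 8.5). I⁻ was measured by C18 ion-pair HPLC at 260 nm. All ions were quantified against standard curves.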
# Target sequence in this assay (P23526 2-432 limits assumed): as the sequence (P23526 2-432 limits assumed) above
# [24] = biological target: T1, Adenosylhomocysteinase; assay: as §3; remark: listed apart in the source
# Method in brief: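 For time-dependent inactivation, enzyme (25 nM) was incubated with various inhibitor concentrations in buffer A at 37 °C for 0–5 min, then residual synthetic-direction activity was assayed by HPLC. k_app was taken from the log(remaining activity) versus time plot. k2 and Ki were derived from k_app and [I] by the Kitz–Wilson method.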
# Target sequence in this assay (P23526 2-432 limits assumed): as above
# [25] = biological target: T1, Adenosylhomocysteinase; assay: (§4) Enzyme-mediated release of Adenine(Ade) from the compound; format: functional
# Method in brief: (§5)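 AdoHcy hydrolase (10 µM) was incubated with 100 µM compound in buffer A at 37 °C for 20 min. At each time point the reaction was stopped with 5 M HClO4 and adenine measured by HPLC. The peak identity was confirmed by co-injection with authentic adenine and by CI/NH3 mass spectrometry.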
# [26] = biological target: T1, Adenosylhomocysteinase; assay: Inhibition of S-adenosyl-homocysteine hydrolase at 100 uM concentration; method in brief: as §2
# [27] = biological target: T1, Adenosylhomocysteinase; assay: Inhibition of S-adenosyl-homocysteine hydrolase at 1 uM concentration was determined from enzyme activity remaining; values are per cent of control
# [28] = biological target: T1, Adenosylhomocysteinase; assay: Inhibition of S-adenosyl-homocysteine hydrolase at 100 uM concentration was determined from S-adenosylhomocysteine hydrolase activity remaining; conditions: values are per cent of control; method in brief: as §2
# [29] = biological target: T1, Adenosylhomocysteinase; assay: as §4; method in brief: as §5
# [30] = biological target: T1, Adenosylhomocysteinase; assay: Inhibition of S-adenosyl-homocysteine hydrolase at 100 uM concentration was determined from enzyme activity remaining; conditions: values are per cent of control; method in brief: as §2
# [31] = biological target: T1, Adenosylhomocysteinase; assay: Inhibition of S-adenosyl-homocysteine hydrolase at 01 uM concentration was determined from enzyme activity remaining
# Method in brief: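 Recombinant human placental AdoHcy hydrolase (25 nM) was preincubated with 0–100 µM inhibitor in buffer A (50 mM potassium phosphate, pH 7.2, 1 mM EDTA) at 37 °C for 20 min. Remaining activity was assayed as AdoHcy formed from 1 mM Ado and 5 mM Hcy (5 min, 37 °C), then HClO4 quench and C18 HPLC. Results are given as % activity remaining.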
Compound,EC50 [1] [µM],EC50 [2] [µM],MIC [3] [µM],EC50 [4] [µM],MIC [5] [µM],EC50 [6] [µM],EC50 [7] [µM],EC50 [8] [µM],MIC [10] [µM],EC50 [11] [µM],EC50 [12] [µM],EC50 [13] [µM],EC50 [14] [µM],EC50 [15] [µM],EC50 [16] [µM],Total coenzyme [17] [%],Activity [18] [%],residual activity [19] [%],EC50 [20] [µM],residual activity [21] [%],other results
NC1=NC(CCCO)N(CCCO)c2[nH]cnc21 (configuration not stated),400,1200,> 2000,> 2000,> 1600,> 2000,> 2000,> 2000,–,–,–,–,–,–,–,–,–,–,–,–,EC50 [9]: 240 µM
NC(=O)c1ncn([C@@H]2O[C@H](CO)[C@@H](O)[C@H]2O)n1 [RIBAVIRIN],192,64,> 1600,320,> 1600,64,> 1600,64,> 1600,192,64,192,960,128,960,–,–,–,–,–,–
Nc1ncnc2c1ncn2C1O[C@H](C#CI)[C@@H](O)[C@H]1O (some centres not stated),260,2.6,> 1040,> 260,> 180,> 104,> 104,> 104,26,0.26,> 0.78,0.08,> 10,> 10,> 10,96,1.4,80,> 260,8.8,Ki [22]: 1.1 µM; Release [23]: 0%; k2 [24]: 0.095 min⁻¹; Release [25]: 5.7%; inhibition [26]: < 2%; residual activity [27]: 44.6%
Nc1ncnc2c1ncn2C1O[C@H](C#CBr)[C@@H](O)[C@H]1O (some centres not stated),45,6,> 300,> 300,> 120,> 30,> 30,> 30,> 300,6,3,6,> 120,> 120,> 120,49,49,91,210,62.9,Ki [22]: 3.8 µM; residual activity [28]: 56%; Release [23]: 70%; k2 [24]: 0.49 min⁻¹; Release [25]: 28%; residual activity [27]: 73.2%
Nc1ncnc2c1ncn2C1O[C@H](C#CCl)[C@@H](O)[C@H]1O (some centres not stated),> 140,> 35,> 340,> 140,> 140,> 35,> 35,> 35,> 340,140,> 35,70,> 140,> 140,> 140,53,47,89.3,> 140,58.9,Release [29]: 18%; residual activity [30]: 55%; Ki [22]: 1.7 µM; Release [23]: 28%; k2 [24]: 0.48 min⁻¹; inhibition [31]: 64%
